Published values of several laboratories.
Each line is one published result; the experiments were not run side by side.
ALDH1A3: Retinaldehyde dehydrogenase 3 (ALDH1A3, Homo sapiens, UniProt P47895)
MAOB: Amine oxidase [flavin-containing] B (MAOB, Homo sapiens, UniProt P27338)
Pancreatic alpha-amylase: Pancreatic alpha-amylase (Homo sapiens, UniProt P04746)
CA9: Carbonic anhydrase 9 (CA9, Homo sapiens, UniProt Q16790)
PADI4: Protein-arginine deiminase type-4 (PADI4, Homo sapiens, UniProt Q9UM07)
HDAC9: Histone deacetylase 9 (HDAC9, Homo sapiens, UniProt Q9UKV0)
CHRM4: Muscarinic acetylcholine receptor M4 (CHRM4, Homo sapiens, UniProt P08173)

SMILES | target | effect on | action | technique | setting | IC50
O=C(N[C@@H](CSCc1ccccc1)C(=O)NO)c1ccccc1 | Lactoylglutathione lyase (GLO1, Homo sapiens, UniProt Q04760) | enzyme activity | inhibitor |  |  | 5270 nM
COc1nc2ccc(Br)cc2cc1[C@@H](c1ccccc1)[C@@](O)(CCN(C)C)c1cccc2ccccc12 | ALDH1A3 | enzyme activity | inhibitor |  |  | < 10000 nM
O=C(Nc1ccc(Cl)c(Cl)c1)c1ccc2c(c1)C(=O)NC2=O | MAOB | enzyme activity | inhibitor |  |  | 14 nM
COc1cc(/C=N/NC(=S)NN=Cc2cccs2)ccc1Oc1ccnc2cc(Cl)ccc12 | Pancreatic alpha-amylase | enzyme activity | inhibitor | absorbance |  | 60000 nM
NS(=O)(=O)c1ccc(-c2ccc(Nc3ccncc3)cc2)cc1 | CA9 | enzyme activity | inhibitor |  |  | 210 nM
COc1cc(/C=N/NC(=S)N/N=C/c2ccc(Cl)cc2)ccc1Oc1ccnc2cc(Cl)ccc12 | Pancreatic alpha-amylase | enzyme activity | inhibitor | absorbance |  | 44100 nM
N=C(CCl)NCCC[C@H](NC(=O)c1ccc2cc(B(O)O)ccc2c1)c1nc2ccccc2[nH]1 | PADI4 | enzyme activity | inhibitor | fluorescence | with preincubation | 295 nM
O=C(NO)c1ccc(Cn2cnc3c(Nc4ccc(Cl)cc4)ncnc32)cc1 | HDAC9 | enzyme activity | inhibitor |  |  | 385 nM
O=C(CCNC(=O)CNC(=O)CC(c1ccccc1)(c1ccccc1)c1ccccc1)NC[C@@H]1CCCN(Cc2cccnc2F)C1 | CHRM4 | ligand displacement |  | radioligand | cell membranes | > 30000 nM
Cc1ccc(-c2ccc(C=O)cc2)c(C)c1 | ALDH1A3 | enzyme activity | inhibitor |  |  | 110 nM
O=C(O)CC(O)(CC(=O)O)C(=O)O | Catechol O-methyltransferase (Comt, Rattus norvegicus, UniProt P22734) | enzyme activity | inhibitor |  |  | 947000 nM
N=C(CCl)NCCC[C@H](NC(=O)c1cccc(-c2ccc(B(O)O)cc2)c1)c1nc2ccccc2[nH]1 | PADI4 | enzyme activity | inhibitor | fluorescence | with preincubation | 588 nM
COc1ccc(N(Cc2csc(-c3ccc(Br)cc3)n2)C(=O)CCCCCC(=O)NO)cc1 | HDAC9 | enzyme activity | inhibitor |  |  | > 10000 nM
COc1ccc2cc(C(=O)N[C@@H](CCCNC(=N)CCl)C(=O)NCc3ccccc3)[nH]c2c1 | PADI4 | enzyme activity | inhibitor | fluorescence | with preincubation | 362 nM
O=C(Nc1ccc(F)c(F)c1)c1ccc2c(c1)C(=O)NC2=O | MAOB | enzyme activity | inhibitor |  |  | 24 nM
CC(C)N(CCC(=O)c1ccc2ccccc2c1)Cc1ccccc1 | ALDH1A3 | enzyme activity | inhibitor |  |  | < 10000 nM
O=C(Nc1cccc(Br)c1)c1ccc2c(c1)C(=O)NC2=O | MAOB | enzyme activity | inhibitor |  |  | 180 nM
N=C(CCl)NCCC[C@H](NC(=O)c1cccc(NC(=O)c2cc3c(s2)CCC3)c1)C(=O)NCc1ccccc1 | PADI4 | enzyme activity | inhibitor | fluorescence | with preincubation | 454 nM
NS(=O)(=O)c1ccc(Nc2nc(-c3cc4cc(Br)ccc4oc3=O)cs2)c(Br)c1 | CA9 | enzyme activity | inhibitor |  |  | 860 nM
O=C(Nc1cc(Cl)cc(Cl)c1)c1ccc2c(c1)C(=O)NC2=O | MAOB | enzyme activity | inhibitor |  |  | 55 nM

SMILES | target | effect on | action | technique | setting | IC50
COc1cc(/C=N/NC(=S)N/N=C/c2ccc(F)cc2)ccc1Oc1ccnc2cc(Cl)ccc12 | Pancreatic alpha-amylase | enzyme activity | inhibitor | absorbance |  | 54300 nM
CCCNS(=O)(=O)Nc1ncnc(OCCOc2ncc(Br)cn2)c1-c1ccc(Br)cc1 | Endothelin receptor type B (EDNRB, Homo sapiens, UniProt P24530) | ligand displacement |  | radioligand | cell membranes | 1370 nM
COc1ccc(N(Cc2nc(-c3ccc(F)cc3)cs2)C(=O)CCCCCC(=O)NO)cc1 | HDAC9 | enzyme activity | inhibitor |  |  | > 10000 nM
N=C(CCl)NCCC[C@H](NC(=O)c1ccc2cc(O)ccc2n1)C(=O)NCc1ccccc1 | PADI4 | enzyme activity | inhibitor | fluorescence | with preincubation | 560 nM
NS(=O)(=O)c1cccc(Nc2nc(-c3cc4cc(Br)ccc4oc3=O)cs2)c1 | CA9 | enzyme activity | inhibitor |  |  | 1910 nM
COc1cc(/C=N/NC(=S)N/N=C/c2ccc(Br)s2)ccc1Oc1ccnc2cc(Cl)ccc12 | Pancreatic alpha-amylase | enzyme activity | inhibitor | absorbance |  | 39100 nM
N=C(CCl)NCCC[C@H](NC(=O)c1ccc2cc(Br)ccc2n1)C(=O)NCc1ccccc1 | PADI4 | enzyme activity | inhibitor | fluorescence | with preincubation | 1490 nM
O=C1Nc2ccc(I)cc2/C1=C/c1cc(Br)c(O)c(Br)c1 | Dual specificity tyrosine-phosphorylation-regulated kinase 4 (DYRK4, Homo sapiens, UniProt Q9NR20) | enzyme activity | inhibitor |  |  | 4940 nM
N=C(CCl)NCCC[C@H](NC(=O)c1ccc(O)cc1)c1nc2ccccc2[nH]1 | PADI4 | enzyme activity | inhibitor | fluorescence | with preincubation | 718 nM
COc1cc(/C=N/NC(=S)N/N=C\c2ccc(CCl)cc2)ccc1Oc1ccnc2cc(Cl)ccc12 | Pancreatic alpha-amylase | enzyme activity | inhibitor | absorbance |  | 58400 nM
CN1CCN(c2nc(-c3cc4cc(Br)ccc4oc3=O)cs2)CC1 | CA9 | enzyme activity | inhibitor |  |  | 1350 nM
O=C(CCNC(=O)CNC(=O)CC(c1ccccc1)(c1ccccc1)c1ccccc1)NCC1CCN(Cc2ccc(F)cc2)CC1 | CHRM4 | ligand displacement |  | radioligand | cell membranes | 11600 nM
COc1cc(/C=N/NC(=S)NN=Cc2scnc2C)ccc1Oc1ccnc2cc(Cl)ccc12 | Pancreatic alpha-amylase | enzyme activity | inhibitor | absorbance |  | 57100 nM
N=C(CCl)NCCC[C@H](NC(=O)c1ccc2cc(O)ccc2c1)C(=O)NCc1ccccc1 | PADI4 | enzyme activity | inhibitor | fluorescence | with preincubation | 240 nM
NC/C(=C\F)COc1cccc(Cn2c(=S)[nH]c(=O)c3[nH]cnc32)c1 | MAOB | enzyme activity | inhibitor |  |  | 13000 nM
COc1cc(/C=N/NC(=S)NN=Cc2ccncc2)ccc1Oc1ccnc2cc(Cl)ccc12 | Pancreatic alpha-amylase | enzyme activity | inhibitor | absorbance |  | 49700 nM
O=C(Nc1ccc(F)c(Br)c1)c1ccc2c(c1)C(=O)NC2=O | MAOB | enzyme activity | inhibitor |  |  | 11 nM
COc1cc(/C=N/NC(=S)N/N=C/c2ccc(C=O)cc2)ccc1Oc1ccnc2cc(Cl)ccc12 | Pancreatic alpha-amylase | enzyme activity | inhibitor | absorbance |  | 58700 nM
CN1CCC(CNc2ccc3ncc(-c4cccc(OC(F)(F)F)c4)n3n2)CC1 | Histamine H1 receptor (HRH1, Homo sapiens, UniProt P35367) | calcium signal | antagonist |  |  | 8450 nM
